# Only some compounds are listed: those with a hit (about 3.7% of all), similar ones and a draw of the others.
# TAAR1 antag = human TAAR1 antagonists, primary screen, Fluo-8 calcium fluorescence, CHO RD-HGA16 cells | Trace amine-associated receptor 1 (Homo sapiens), Q96RJ0 | antagonist | inhibition, % at 3 µM | hit rate 1.5% among 360,000 | AID 624466, 2012;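 active = inhibition above a per-plate cutoff, the mean inhibition of test compounds on that plate plus 3 SD, cut at about 49% in these data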;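 also: 0% = DMSO plus EC80 beta-PEA response and 100% = DMSO alone without agonist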
# Target sequence (Q96RJ0 whole entry, looked up): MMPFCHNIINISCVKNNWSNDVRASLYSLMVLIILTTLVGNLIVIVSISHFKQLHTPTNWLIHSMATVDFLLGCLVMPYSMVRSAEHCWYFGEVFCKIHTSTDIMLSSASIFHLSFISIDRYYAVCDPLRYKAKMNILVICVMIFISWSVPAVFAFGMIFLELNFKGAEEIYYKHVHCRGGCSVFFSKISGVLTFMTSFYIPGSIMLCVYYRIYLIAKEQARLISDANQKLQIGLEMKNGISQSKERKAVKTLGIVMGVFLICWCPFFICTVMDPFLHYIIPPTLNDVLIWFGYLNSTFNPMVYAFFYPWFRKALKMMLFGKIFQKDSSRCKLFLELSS
#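 test system = CHO RD-HGA16 cells bearing hTAAR1 | replication = singlicate | controls = DMSO-only wells and EC80 β-PEA-stimulated wells | reagent = EC80 β-phenethylamine stimulus | read-out basis = percent inhibition of PEA-evoked calcium signal, max/basal emission ratio | schedule = seeding 17-24 h prior, 75-min 37 °C, 30-min RT dye loading | signal = kinetic Fluo-8 calcium fluorescence measurement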
# rCAG binder = binders of r(CAG) RNA repeats, primary screen, biochemical, fluorescence; r(CAG) RNA repeat, TO-PRO-1 dye displacement fluorescence; inhibition, % at 3 µM; hit rate 1.3% among 370,000; AID 651821, 2012;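 active = inhibition above the plate cutoff, the mean of all test compounds on that plate plus 3 SD, cut at about 35% in these data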;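 also: 0% = DMSO alone and 100% = 100 µM mitoxantrone as full dye displacement; higher means more dye released from RNA so lower well fluorescence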
# TAAR1 agonist = human TAAR1 agonists, primary screen, Fluo-8 calcium fluorescence, CHO RD-HGA16 cells | Trace amine-associated receptor 1 (Homo sapiens), Q96RJ0 | vehicle wells 0%, saturating PEA agonist 100% | hit rate 0.99% among 360,000 | activation, % at 3 µM;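 active = activation above the mean activation of all test compounds in the run plus 3 SD, cut at about 38% in these data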
#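 Repeats: no replicates (n 1) | Material: CHO-derived RD-HGA16 cells with stable Gα16 and human TAAR1 | Technique: Kinetic Fluo-8 calcium fluorescence | Schedule: 17-24 h seeding, 75 min 37 °C dye, 30 min RT | Evaluation: % activation from peak over basal fluorescence ratio, DMSO-to-PEA scaled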
# HCV NS3 hel inh = inhibitors of HCV NS3 helicase, primary screen, biochemical, Cy5 molecular beacon fluorescence; Hepatitis C virus NS3 helicase; NS3 helicase DNA unwinding; inhibition, % at 10.9 µM; hit rate 0.56% among 290,000; AID 1800, 2009;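 active = inhibition above the mean of all tested compounds plus 3 SD, set per campaign, cut at about 35% in these data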;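 also: 0% = DMSO wells and 100% = thioflavine S control wells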
#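 test system = hepatitis C virus NS3 helicase domain fragment enzyme | reagent = annealed dual-labelled DNA beacon duplex, ATP-started | times = 1 h at 25 °C | detection = Cy5 fluorescence, 0 and 60 min reads | read-out basis = percent inhibition from t60/t0 fluorescence ratio | control set = DMSO and thioflavine S | replication = one well per compound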
# HCV core dimer = inhibitors of HCV core protein dimerization, primary screen, biochemical, TR-FRET, high-throughput; TR-FRET GST/Flag-core106 dimerization, 1536-well; inhibition, % at 5 µM; hit rate 0.33% among 300,000;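 active = inhibition above the mean of all tested compounds plus 3 SD, set per screening campaign, cut at about 45% in these data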
#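 Assay system: GST-tagged and Flag-tagged HCV core protein residues 1-106 / Times: compound-protein-antibody incubation 4 h at 22.5 °C / Signal: time-resolved FRET, ex 340 nm, em 617 and 671 nm / Evaluation: % inhibition based on acceptor/donor emission ratio / Benchmarks: wells lacking GST-core106 and wells with excess unlabelled core106 / Repeats: singlicate, one well per compound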
# TAAR1 ag conf = human TAAR1 agonists, retest of hits, confirmation, Fluo-8 calcium fluorescence, CHO RD-HGA16 cells; shares compounds with TAAR1 agonist; scaled: DMSO 0%, maximal phenethylamine 100%; activation, % at 3 µM; hit rate 82% among 2,400;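 active = activation above a cutoff set at the run's mean compound activation plus 3 SD, cut at about 39% in these data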
# Ga16 nonsel ag = nonselective calcium mobilization agonists, CHO-Ga16 cells, counter-screen for hTAAR1 agonist project, cell-based, fluorescence, CHO-Ga16 parental line. shares compounds with TAAR1 agonist. Fluo-8 calcium fluorescence; normalized to maximal ATP response, DMSO zero. activation, % at 3 µM. hit rate 50% among 2,400. AID 651787, 2012;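 active = activation above the run cutoff, the mean activation over all tested wells plus 3 SD, cut at about 12% in these data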;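 also: 0% = DMSO wells and 100% = maximal ATP response on the peak over basal ratio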
# TAAR1 desens = TAAR1 desensitization by agonist hits, confirmation, counter-screen for TAAR1 agonist project, cell-based, fluorescence, tachyphylaxis; shares compounds with TAAR1 agonist; CHO RD-HGA16 hTAAR1, Fluo-8 calcium, beta-PEA response inhibition; hit rate 46% among 2,400; inhibition, % at 3 µM;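 active = inhibition above the run cutoff, the mean inhibition of all test compounds plus 3 SD, cut at about 49% in these data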;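 also: beta-PEA stimulus applied at its EC80; loss of beta-PEA calcium signal after compound pretreatment read as receptor desensitization; 0% = DMSO with beta-PEA at EC80 and 100% = DMSO alone without agonist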
# Ga16 nonsel ant = inhibition of ATP-evoked calcium response in CHO-Ga16 cells, counter-screen for TAAR1 agonist project, cell-based, fluorescence; shares compounds with TAAR1 agonist; CHO-Ga16 ATP-induced calcium, Fluo-8 fluorescence; inhibition, % at 3 µM; hit rate 39% among 2,400; AID 651952, 2012;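 active = inhibition above the plate's mean compound inhibition plus 3 SD, computed per plate, cut at about 22% in these data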;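 also: 0% = EC80 ATP with DMSO and 100% = DMSO wells without ATP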
# The depositor's hits bear a star; . = no result shown.
SMILES,TAAR1 antag,rCAG binder,TAAR1 agonist,HCV NS3 hel inh,HCV core dimer,TAAR1 ag conf,Ga16 nonsel ag,TAAR1 desens,Ga16 nonsel ant
CCc1ccc(N2C(=O)C[C@@](C#N)(C(=O)OC)[C@H]2c2ccccc2)cc1,.,1,.,.,.,.,.,.,.
CCOC(=O)C1=C(Cc2ccc(C)cc2)C(=O)c2ccccc2C1=O,54*,6,54*,3,-7,19,23*,42,44*
COc1ccc2[nH]c(=O)c(CNc3ccccc3)cc2c1,-7,8,8,16,5,.,.,.,.
CS(=O)(=O)N(CC(=O)N1CCc2ccccc2C1)c1cccc([N+](=O)[O-])c1,-2,-4,60*,4,8,54*,2,13,11
CCC(CC)N1CCN(Cc2nc3ccc([N+](=O)[O-])cc3c(=O)n2-c2ccccc2F)CC1,-15,5,1,-1,12,.,.,.,.
CN(C)Cc1c(C(=O)N/N=C/c2ccco2)nnn1-c1nonc1N,-1,1,-1,4,-5,.,.,.,.
O=C(Nc1ccccc1F)c1ccc(CNS(=O)(=O)c2cccc(C(F)(F)F)c2)cc1,40,0,46*,3,6,29,16*,26,18
Cc1ccc2c(c1)C1CS(=O)(=O)N(CC(C)C)CN1C2 (stereo not drawn),.,3,.,.,.,.,.,.,.
Cc1ccc(-n2c(Cc3cccs3)nnc2SCc2ccc(Br)cc2)cc1,.,2,.,.,.,.,.,.,.
COc1ccc(-c2cc(C(=O)N3CCCCCC3)c3ccccc3n2)c(OC)c1,35,5,1,-8,29,.,.,.,.
Cc1cc(C)n(C(CC(=O)N2CCc3ccccc3C2)C(=O)O)n1 (stereo not drawn),90*,4,102*,7,0,107*,4,94*,4
Cc1ccc(S(=O)(=O)NN2C(=O)/C(=C\c3ccc(Cl)cc3)SC2=S)cc1,12,11,0,24,13,.,.,.,.
c1ccc(C2OCC3(CO2)COC(c2ccccc2)OC3)cc1 (stereo not drawn),1,0,59*,-4,4,3,4,4,2
Cc1cccc(/C=N\Nc2cn[nH]c(=O)c2Cl)c1,70*,4,53*,0,-3,88*,-2,72*,0
Cc1ccc2nc(-c3ccc(NC(=O)CSc4nnc(-c5ccccc5)n4Cc4ccco4)cc3)sc2c1,.,19,.,.,.,.,.,.,.
CC(C)=C1C2CCC1C(C(=O)NCCc1ccccc1)C2C(=O)O (stereo not drawn),88*,-1,62*,12,-2,80*,4,90*,4
CCC(=O)Nc1ccc2c(c1)C(=O)N(C)[C@@H]1CC[C@@H](CC(=O)NCCN3CCCCC3)O[C@H]1CO2,.,5,.,.,.,.,.,.,.
CN(CCNC(=O)c1cn(C)c2ccc(S(=O)(=O)N(C)C)cc2c1=O)CCc1ccccc1,-17,2,44*,-2,-4,55*,1,5,-8
COc1ccccc1-c1c(C)c(C)nc(N)c1C#N,0,0,15,9,-5,.,.,.,.
O=C(CN1CCc2ccccc2C1)c1cccs1,25,0,75*,-6,5,86*,3,46,-1
CCOc1ccc(NS(=O)(=O)c2ccc(NC(=S)NC(C)=O)cc2)cc1,22,6,85*,-14,7,75*,48*,53*,33*
Cc1ccc(-n2[nH]c(C)c(C=Nc3ccc(S(=O)(=O)Nc4nccs4)cc3)c2=O)cc1,.,.,.,11,0,.,.,.,.
COc1ccc(S[C@]2(C(=O)N3CCN(C(C)=O)CC3)CC(=O)N(C(=O)/C=C/c3ccccc3)[C@@H]2c2ccc(OC)cc2)cc1,.,16,.,.,.,.,.,.,.
Cc1ccc(-c2nc(C3CCCN(S(=O)(=O)c4ccc(C)c(C)c4)C3)no2)cc1 (stereo not drawn),.,5,.,.,.,.,.,.,.
CN1C(=O)C[C@@](C#N)(C(=O)Nc2nc3ccc(F)cc3s2)[C@H]1c1ccccc1,.,3,.,.,.,.,.,.,.
SMILES,TAAR1 antag,rCAG binder,TAAR1 agonist,HCV NS3 hel inh,HCV core dimer,TAAR1 ag conf,Ga16 nonsel ag,TAAR1 desens,Ga16 nonsel ant
CCCCC(=O)NNC(=S)NC(=O)c1ccc(C)cc1,36,5,98*,5,2,83*,82*,38,40*
CCCCCCCCNS(=O)(=O)CC1NCc2ccccc21 (stereo not drawn),.,5,.,.,.,.,.,.,.
CC(C)(C)OC(=O)[C@H](Cc1ccccc1)NC(=O)c1nc[nH]c1C(=O)NCC(=O)OCc1ccccc1,35,-3,3,-39,3,.,.,.,.
O=C(O)CCCN1C(=O)/C(=C/c2ccc(-c3nc4ccccc4s3)o2)SC1=S,82*,18,72*,3,25,55*,39*,84*,67*
COC(=O)[C@@]1(Cc2ccc(F)cc2)[C@H]2c3cc(C(=O)N4CCCC4)n(CCc4ccccn4)c3C[C@H]2CN1C(=O)c1ccccc1,16,-5,88*,-16,2,53*,14*,2,16
O=C(Nc1ccc(Cl)cn1)c1cccc(F)c1,-21,1,3,-5,-6,.,.,.,.
CN(C)C(CNC(=O)c1ccc(NS(=O)(=O)c2ccc(F)cc2)cc1)c1ccco1 (stereo not drawn),-9,3,2,.,-1,.,.,.,.
CC(C)c1onc(C(=O)NCCc2ccccc2)c1[N+](=O)[O-],.,1,.,2,8,.,1,.,6
C=CCN=C1NC(c2cccc(Cl)c2)C(C(=O)OC)=C(C)N1Cc1cccc(C(F)(F)F)c1 (stereo not drawn),81*,5,67*,.,.,36,27*,56*,51*
O=C(CNCC1CCCCC1)Nc1ccc(OC(F)(F)F)cc1,41,-9,74*,-46,-2,76*,51*,49*,33*
O=C(O)C1C2C=CC(C3CC23)C1C(=O)NCCc1ccccc1 (stereo not drawn),93*,-3,91*,1,-2,96*,3,97*,12

# Screening data from PubChem.
